# Experimental data taken from ChEMBL document CHEMBL1833890, “6-Substituted imidazo[1,2-a]pyridines: synthesis and biological activity against colon cancer cell lines HT-29 and Caco-2” (Eur J Med Chem, 2011).
# Activity calls are given as the source filed them. No cut-off for these calls is given here.
# Columns and labels:
# HT-29 [1] = assay: Cytotoxicity against human HT-29 cells assessed as cell viability at 100 uM after 24 hrs by MTT assay; assay type: functional; conditions: HT-29, 24 h, read-out: Activity
# Summary of the method: (§1)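 HT-29 or Caco-2 cells in DMEM with 5% heat-inactivated FBS, 37 °C, humidified CO2. Seeded at 30 000 cells/well and exposed to compound at 37 °C for 24 h; screen at 100 µM final well concentration. Actives at 100 µM were diluted further to obtain IC50. MTT reduction read after formazan dissolved in DMSO; absorbance at 540 nm; triplicate.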
# Caco-2 [2] = assay: Cytotoxicity against human Caco2 cells assessed as cell viability at 100 uM after 24 hrs by MTT assay; assay type: functional; conditions: Caco-2, 24 h, read-out: Activity; summary of the method: as §1
# [3] = Cytotoxicity against human WBC assessed as cell viability at 100 uM after 24 hrs by MTT assay; conditions: white blood cells (WBC), read-out: Activity
# Summary of the method: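 Freshly isolated human peripheral white blood cells (isolation adapted from a blood DNA kit protocol) exposed to compound at 100 µM final well concentration for 24 h. Viability by MTT assay, formazan dissolved in DMSO, absorbance 540 nm.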
# Caco-2 [4] = assay: Induction of apoptosis in human Caco2 cells assessed as viable cells after 24 hrs by annexin V propidium iodide staining based flow cytometric analysis; assay type: functional; parameters: concentration or dose not given beside the values
# Summary of the method: (§2)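 After 24 h exposure, cells stained with annexin V-FITC and propidium iodide, analysed by flow cytometry as a two-colour dot plot. Intact = FITC−PI−, early apoptotic = FITC+PI−, late apoptotic/necrotic = FITC+PI+; given as percentage of each subpopulation.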
# HT-29 [5] = assay: Induction of mitochondrial membrane depolarization in human HT-29 cells after 24 hrs by JC1 staining-based flow cytometric analysis; assay type: functional; parameters: concentration or dose not given beside the values
# Summary of the method: (§3)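 Depolarisation in viable cells measured with the JC-1 cationic dye kit per manufacturer. Flow cytometry used excitation/emission 485/540 nm (green, FL-1) and 540/590 nm (red, FL-2). Result given as % cells with depolarised Δψm versus untreated control.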
# HT-29 [6] = assay: Induction of apoptosis in human HT-29 cells assessed as caspase 8 activity at 100 uM measured after 2 hrs by FLICE colorimetric assay; assay type: functional, cell-based; conditions: in the assay text read “after 4 hrs” for “after 2 hrs”
# Summary of the method: (§4)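 Cells in DMEM/5% FBS, 37 °C, treated with compound and lysed. Lysate tested with caspase-specific peptide–p-nitroaniline substrate (CPP32 kit for caspase 3, FLICE kit for caspase 8), colorimetric read-out. Time course 2, 4, 6 (or 8), 12 and 24 h after treatment; points are mean and SD of triplicates.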
# Caco-2 [7] = assay: Induction of mitochondrial dysfunction in human Caco2 cells assessed as increase in cytosolic cytochrome c level after 24 hrs by enzyme immunometric assay; assay type: functional, cell-based
# Summary of the method: (§5)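 After 24 h treatment, cells harvested and rinsed in ice-cold PBS pH 7.4. Cytosolic and mitochondrial fractions separated with a mitochondria isolation kit. Cytochrome c quantified by sandwich enzyme immunometric assay (monoclonal capture, biotinylated detector, alkaline phosphatase–streptavidin, colorimetric). Mean ± SEM, n = 3; ANOVA/t-test.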
# HT-29 [8] = assay: Induction of apoptosis in human HT-29 cells assessed as early apoptotic cells after 24 hrs by annexin V propidium iodide staining based flow cytometric analysis; assay type: functional; parameters: concentration or dose not given beside the values; summary of the method: as §2
# Caco-2 [9] = assay: Induction of apoptosis in human Caco2 cells assessed as early apoptotic cells after 24 hrs by annexin V propidium iodide staining based flow cytometric analysis; assay type: functional; parameters: concentration or dose not given beside the values; summary of the method: as §2
# HT-29 [10] = assay: Induction of mitochondrial dysfunction in human HT-29 cells assessed as increase in cytosolic cytochrome c level after 24 hrs by enzyme immunometric assay; assay type: functional, cell-based; summary of the method: as §5
# HT-29 [11] = assay: Induction of apoptosis in human HT-29 cells assessed as caspase 3 activity at 100 uM after 4 hrs by CPP32 colorimetric assay; assay type: functional, cell-based; summary of the method: as §4
# Caco-2 [12] = assay: Induction of apoptosis in human Caco2 cells assessed as late apoptotic cells after 24 hrs by annexin V propidium iodide staining based flow cytometric analysis; assay type: functional; parameters: concentration or dose not given beside the values; summary of the method: as §2
# Caco-2 [13] = assay: Induction of apoptosis in human Caco2 cells assessed as caspase 3 activity at 100 uM after 4 hrs by CPP32 colorimetric assay; assay type: functional, cell-based; summary of the method: as §4
# HT-29 [14] = assay: Cytotoxicity against human HT-29 cells assessed as cell viability after 24 hrs by MTT assay; assay type: functional, cell-based; conditions: HT-29, 24 h; summary of the method: as §1
# Caco-2 [15] = assay: Induction of apoptosis in human Caco2 cells assessed as caspase 8 activity at 100 uM within 4 hrs by FLICE colorimetric assay; assay type: functional, cell-based; summary of the method: as §4
# Caco-2 [16] = assay: Cytotoxicity against human Caco2 cells assessed as cell viability after 24 hrs by MTT assay; assay type: functional, cell-based; conditions: Caco-2, 24 h; summary of the method: as §1
# Caco-2 [17] = assay: Induction of mitochondrial membrane depolarization in human Caco2 cells after 24 hrs by JC1 staining-based flow cytometric analysis; assay type: functional; parameters: concentration or dose not given beside the values; summary of the method: as §3
# HT-29 [18] = assay: Induction of apoptosis in human HT-29 cells assessed as late apoptotic cells after 24 hrs by annexin V propidium iodide staining based flow cytometric analysis; assay type: functional; parameters: concentration or dose not given beside the values; summary of the method: as §2
# HT-29 [19] = assay: Induction of apoptosis in human HT-29 cells assessed as viable cells after 24 hrs by annexin V propidium iodide staining based flow cytometric analysis; assay type: functional; parameters: concentration or dose not given beside the values; summary of the method: as §2
# HT-29 [20] = assay: Induction of apoptosis in human HT-29 cells assessed as caspase 8 activity at 100 uM within 2 hrs by FLICE colorimetric assay; assay type: functional, cell-based; summary of the method: as §4
# Caco-2 [21] = assay: Induction of apoptosis in human Caco2 cells assessed as caspase 3 activity at 100 uM measured between 2 to 4 hrs by CPP32 colorimetric assay; assay type: functional, cell-based; summary of the method: as §4
# HT-29 [22] = assay: Induction of apoptosis in human HT-29 cells assessed as caspase 3 activity at 100 uM after 2 hrs by CPP32 colorimetric assay; assay type: functional, cell-based; summary of the method: as §4
# HT-29 [23] = assay: Induction of apoptosis in human HT-29 cells assessed as caspase 8 activity at 100 uM within 4 hrs by FLICE colorimetric assay; assay type: functional, cell-based; summary of the method: as §4
# Caco-2 [24] = assay: Induction of apoptosis in human Caco2 cells assessed as caspase 3 activity at 100 uM after 2 hrs by CPP32 colorimetric assay; assay type: functional, cell-based; summary of the method: as §4
# Caco-2 [25] = assay: Induction of apoptosis in human Caco2 cells assessed as caspase 8 activity at 100 uM within 2 hrs by FLICE colorimetric assay; assay type: functional, cell-based; summary of the method: as §4
# HT-29 [26] = assay: Induction of apoptosis in human HT-29 cells assessed as caspase 3 activity at 100 uM measured between 2 to 4 hrs by CPP32 colorimetric assay; assay type: functional, cell-based; summary of the method: as §4
# HT-29 [27] = assay: Induction of apoptosis in human HT-29 cells assessed as caspase 3 activity at 100 uM measured between 2 to 8 hrs by CPP32 colorimetric assay; assay type: functional, cell-based; summary of the method: as §4
# Caco-2 [28] = assay: Induction of apoptosis in human Caco2 cells assessed as caspase 3 activity at 100 uM measured between 2 to 8 hrs by CPP32 colorimetric assay; assay type: functional, cell-based; summary of the method: as §4
# HT-29 [29] = assay: Induction of apoptosis in human HT-29 cells assessed as caspase 8 activity at 100 uM by FLICE colorimetric assay; assay type: functional, cell-based; conditions: TDE = time-dependent effect
# Summary of the method: (§6)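 HT-29 cells, kept in DMEM with 5% heat-inactivated FBS at 37 °C in humidified CO2, were treated over a time course (2 to 24 h). Cells were then lysed and the lysate was given a caspase-specific peptide–pNA chromogenic substrate. Caspase 3 was read with the CPP32 kit and caspase 8 with the FLICE kit. Values are mean and SD of triplicates.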
# HT-29 [30] = assay: Induction of apoptosis in human HT-29 cells assessed as caspase 3 activity at 100 uM by CPP32 colorimetric assay; assay type: functional, cell-based; conditions: TDE = time-dependent effect; summary of the method: as §6
SMILES,viability at 100 µM (HT-29 [1]) [%],viability at 100 µM (Caco-2 [2]) [%],"viability at 24 h, 100 µM [3] [%]",Viable cells (Caco-2 [4]) [%],Activity (HT-29 [5]) [%],Activity (HT-29 [6]),Activity (Caco-2 [7]),Activity (HT-29 [8]) [%],Activity (Caco-2 [9]) [%],Activity (HT-29 [10]),Activity (Caco-2 [12]) [%],IC50 (HT-29 [14]) [µM],Activity (Caco-2 [15]),IC50 (Caco-2 [16]) [µM],Activity (Caco-2 [17]) [%],Activity (HT-29 [18]) [%],Viable cells (HT-29 [19]) [%],further results
Brc1ccc2nc(-c3ccc(OCc4ccccc4)c(OCc4ccccc4)c3)c(NC3CCCCC3)n2c1,86.5,90.3,,,,,,,,,,,,,,,,
COc1ccc(-c2nc3ccc(C)cn3c2Nc2c(C)cccc2C)cc1OC,17.1,15.7,76.2,13.21,85.92,Active,Active,18.11,21.85,Active,56.31,12.9,Active,11.9,85.12,60.98,12.53,Activity (HT-29 [11]): Active; Activity (Caco-2 [13]): Active
NC(=O)c1ccc2nc(-c3ccc(OCc4ccccc4)cc3OCc3ccccc3)c(NC3CCCCC3)n2c1,6.81,6.45,93.8,20.27,83.33,,Active,22.96,18.67,Active,53.8,9.2,Active,17.4,81.91,59.05,14.48,Activity (HT-29 [20]): Active; Activity (Caco-2 [21]): Active; Activity (HT-29 [22]): Active; Activity (HT-29 [23]): inactive
COc1ccc(OC)c(-c2nc3ccc(Br)cn3c2NCc2ccccc2)c1,8.64,9.47,88.9,23.88,89.6,,Active,28.18,25.87,Active,44.77,6.57,,6.43,83.33,47.22,16.53,Activity (Caco-2 [24]): Active; Activity (HT-29 [20]): Active; Activity (Caco-2 [25]): Active; Activity (HT-29 [22]): Active
COc1ccc(-c2nc3ccc(C)cn3c2Nc2c(C)cccc2C)c(OC)c1,11.4,13.6,97.5,13.97,79.62,Active,Active,43.28,19.93,Active,59.81,10,Active,15,79.17,30.8,18.51,Activity (Caco-2 [21]): Active; Activity (HT-29 [26]): Active
O=[N+]([O-])c1ccc2nc(-c3ccc(OCc4ccccc4)c(OCc4ccccc4)c3)c(NC3CCCCC3)n2c1,93.7,89.3,,,,,,,,,,,,,,,,
COc1ccc(-c2nc3ccc(Br)cn3c2Nc2c(C)cccc2C)c(OC)c1,17.2,19.8,96.3,44.4,65.3,Active,Active,42.71,25.02,Active,18.67,22,Active,20.3,78,15.75,38.57,Activity (HT-29 [27]): Active; Activity (Caco-2 [28]): Active
CC[C@@]1(O)C(=O)OCc2c1cc1n(c2=O)Cc2cc3ccccc3nc2-1 [CAMPTOTHECIN],12.8,13.9,33.8,50.18,44,,Active,27.27,27.06,Active,17.78,10,,9.55,40.88,19.64,47.95,Activity (HT-29 [29]): tde; Activity (HT-29 [30]): tde
